From ChEMBL document CHEMBL1128490, “(+/-)-(Z)-2-(aminomethyl)-1-phenylcyclopropanecarboxamide derivatives as a new prototype of NMDA receptor antagonists” (J Med Chem, 1995)

Key:
Glutamate NMDA receptor = assay: Inhibition of [3H]MK-801 binding to NMDA receptor of rat cerebral cortical synaptic membrane
Mus musculus [1] = assay: Percentage protection against NMDA-induced lethality in mice by the compound at 20 mg/Kg administered ip 60 mins before iv administration of NMDA in the lethal dose of 90 mg/Kg.; type: functional
How it was run: (§1)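 Male ddY mice (20-28 g), groups of 10, given test compound in saline by intraperitoneal injection. 60 min later they were challenged with a lethal intravenous dose of NMDA (90 mg/kg) in saline. The read-out is protection from NMDA-induced death.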

Mus musculus [2] = assay: Percentage protection against NMDA-induced lethality in mice by the compound at 40 mg/Kg administered ip 60 mins before iv administration of NMDA in the lethal dose of 90 mg/Kg.; type: functional; how it was run: as §1

| IC50 (Glutamate NMDA receptor) [µM] | SMILES | Protection (Mus musculus [1]) [%] | Protection (Mus musculus [2]) [%] |
| --- | --- | --- | --- |
| > 100 | NC[C@@H]1C[C@@]1(C(=O)O)c1ccccc1 |  |  |
| > 100 | CCN(CC)C(=O)[C@@]1(c2ccccc2)C[C@H]1CO |  |  |
| > 100 | CCOC(=O)[C@@]1(c2ccccc2)C[C@H]1CN |  |  |
| > 100 | CCN(CC)C(=O)[C@@]1(c2ccccc2)C[C@H]1CN=[N+]=[N-] |  |  |

The remaining lines, values behind:

| SMILES | IC50 (Glutamate NMDA receptor) [µM] | Protection (Mus musculus [1]) [%] | Protection (Mus musculus [2]) [%] |
| --- | --- | --- | --- |
| CCN(CC)C(=O)[C@@]1(c2ccccc2)C[C@H]1Cn1ccnc1C | > 100 |  |  |
| CCN(CC)C(=O)[C@@]1(c2ccccc2)C[C@H]1CN(C)C | 88 | 10 | 40 |
| CCN(CC)C(=O)[C@@]1(c2ccccc2)C[C@H]1C=O | > 100 |  |  |
| CCN(CC)C(=O)[C@@]1(c2ccccc2)C[C@H]1CNC | 13 | 20 | 30 |
| CCN(CC)C(=O)[C@@]1(c2ccccc2)C[C@H]1CCN | 10 | 30 | 20 |
| CCN(CC)C(=O)[C@@]1(c2ccccc2)C[C@H]1CN [LEVOMILNACIPRAN] | 6.3 | 60 | 100 |
